Data taken from ChEMBL document CHEMBL1811758, “Inhibition of monoamine oxidase by C5-substituted phthalimide analogues” (Bioorg Med Chem, 2011).

What was measured:
[1] = molecular target: T1, Amine oxidase [flavin-containing] B (Homo sapiens, UniProt P27338); assay: Inhibition of human recombinant MAOB expressed in insect cells using kynuramine substrate by fluorescence spectroscopy
T1 sequence (P27338 whole entry): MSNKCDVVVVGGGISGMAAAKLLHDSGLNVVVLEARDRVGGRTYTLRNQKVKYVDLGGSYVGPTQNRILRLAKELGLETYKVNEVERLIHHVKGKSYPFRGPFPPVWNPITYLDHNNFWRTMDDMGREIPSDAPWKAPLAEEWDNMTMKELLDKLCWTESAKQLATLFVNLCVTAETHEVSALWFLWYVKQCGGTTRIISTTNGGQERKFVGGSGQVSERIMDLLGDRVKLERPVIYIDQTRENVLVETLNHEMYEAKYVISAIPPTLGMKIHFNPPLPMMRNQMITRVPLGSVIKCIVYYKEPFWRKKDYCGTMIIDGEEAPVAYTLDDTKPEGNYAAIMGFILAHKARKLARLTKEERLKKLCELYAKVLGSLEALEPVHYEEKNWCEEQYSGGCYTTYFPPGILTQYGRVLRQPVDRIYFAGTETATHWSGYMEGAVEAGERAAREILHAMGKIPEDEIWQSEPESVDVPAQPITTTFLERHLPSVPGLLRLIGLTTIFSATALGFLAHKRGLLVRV

[2] = molecular target: T2, Amine oxidase [flavin-containing] A (Homo sapiens, UniProt P21397); assay: Inhibition of human recombinant MAOA expressed in insect cells using kynuramine substrate by fluorescence spectroscopy
T2 sequence (P21397 whole entry): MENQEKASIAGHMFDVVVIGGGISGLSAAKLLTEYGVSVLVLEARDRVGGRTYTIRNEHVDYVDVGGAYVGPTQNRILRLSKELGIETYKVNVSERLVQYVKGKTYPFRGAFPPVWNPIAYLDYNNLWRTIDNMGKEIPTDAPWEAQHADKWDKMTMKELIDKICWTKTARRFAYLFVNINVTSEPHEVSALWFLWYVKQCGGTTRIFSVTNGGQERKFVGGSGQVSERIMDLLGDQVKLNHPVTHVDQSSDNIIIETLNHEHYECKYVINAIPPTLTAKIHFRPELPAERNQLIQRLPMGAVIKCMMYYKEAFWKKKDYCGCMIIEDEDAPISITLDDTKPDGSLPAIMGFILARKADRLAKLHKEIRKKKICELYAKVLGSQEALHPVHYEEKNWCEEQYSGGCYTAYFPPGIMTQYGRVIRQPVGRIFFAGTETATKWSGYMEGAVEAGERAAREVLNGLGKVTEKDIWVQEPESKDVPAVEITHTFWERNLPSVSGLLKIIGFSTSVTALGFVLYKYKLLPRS

[3] = molecular target: T2, Amine oxidase [flavin-containing] A; assay: Inhibition of human recombinant MAOA expressed in insect cells using kynuramine substrate using Cheng and Prusoff equation by fluorescence spectroscopy
[4] = molecular target: T1, Amine oxidase [flavin-containing] B; assay: Inhibition of human recombinant MAOB expressed in insect cells using kynuramine substrate using Cheng and Prusoff equation by fluorescence spectroscopy
Homo sapiens = species on record: Homo sapiens; assay: Selectivity index, ratio of Ki for human recombinant MAOA to Ki for human recombinant MAOB
How it was run: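 Recombinant human MAO-A and MAO-B from baculovirus-infected insect-cell microsomes. Kynuramine at 45 µM (A) or 30 µM (B) final, in 100 mM potassium phosphate pH 7.4 made isotonic with KCl. 37 °C for 20 min, stopped with NaOH; 4-hydroxyquinoline fluorescence read at ex 310/em 400 nm. IC50 from 9–10 concentrations, duplicate. Ki = IC50/(1+[S]/Km), Km 16.1 (A), 22.7 µM (B); ratio Ki(A)/Ki(B).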

[5] = molecular target: T2, Amine oxidase [flavin-containing] A; assay: Inhibition of human recombinant MAOA expressed in insect cells using kynuramine substrate at 100 uM by fluorescence spectroscopy
How it was run: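 MAO-A (insect-cell microsomes) was incubated with kynuramine (45 µM final) for 20 min at 37 °C in isotonic phosphate buffer, pH 7.4, with inhibitor at a maximum tested concentration of 100 µM. The reaction was stopped with NaOH, and 4-hydroxyquinoline was read fluorometrically (ex 310/em 400 nm). Percent inhibition is the mean of duplicates.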

[6] = molecular target: T1, Amine oxidase [flavin-containing] B; assay: Inhibition of human recombinant MAOB expressed in insect cells using kynuramine substrate at 100 uM by fluorescence spectroscopy
How it was run: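 Single-point MAO-B assay: inhibitor at a maximum of 100 µM, kynuramine 30 µM final, 20 min at 37 °C in isotonic 100 mM potassium phosphate, pH 7.4. NaOH was added to stop the reaction, and 4-hydroxyquinoline was measured by fluorescence (ex 310/em 400 nm). Duplicate determinations were made, with percent inhibition reported.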

[7] = molecular target: T2, Amine oxidase [flavin-containing] A; assay: Time dependent inhibition of human recombinant MAOA expressed in insect cells at 13.42 uM preincubated 0 to 60 mins before kynuramine substrate addition by fluorescence spectroscopy
How it was run: (§1)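 Enzyme (0.03 mg/mL) was preincubated with inhibitor for 0, 15, 30 or 60 min at 37 °C in isotonic 100 mM potassium phosphate, pH 7.4. Preincubation inhibitor was 13.42 µM for MAO-A and 5.00 µM for MAO-B. Kynuramine was then added (45 µM for MAO-A, 30 µM for MAO-B), giving final enzyme 0.015 mg/mL and final inhibitor 6.71 µM (A) or 2.5 µM (B). After 15 min at 37 °C and NaOH stop, 4-hydroxyquinoline fluorescence was read, in triplicate.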

[8] = molecular target: T1, Amine oxidase [flavin-containing] B; assay: Time dependent inhibition of human recombinant MAOB expressed in insect cells at 5 uM preincubated 0 to 60 mins before kynuramine substrate addition by fluorescence spectroscopy; how it was run: as §1
[9] = molecular target: T2, Amine oxidase [flavin-containing] A; assay: Reversible inhibition of human recombinant MAOA expressed in insect cells using kynuramine substrate by Lineweaver-Burk plot
How it was run: (§2)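 Kynuramine at 15, 30, 60 and 90 µM; MAO-A at 0.015 mg/mL in the reaction; inhibitor at 0, 1.7, 3.4 and 6.8 µM. Reactions ran in isotonic potassium phosphate (100 mM, pH 7.4) at 37 °C for 20 min and were stopped with NaOH. Initial rates were read by 4-hydroxyquinoline fluorescence (ex 310/em 400 nm) and plotted double-reciprocally.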

[10] = molecular target: T1, Amine oxidase [flavin-containing] B; assay: Reversible inhibition of human recombinant MAOB expressed in insect cells using kynuramine substrate by Lineweaver-Burk plot
How it was run: (§3)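 Initial MAO-B rates (0.015 mg/mL enzyme) were measured at kynuramine 15, 30, 60 and 90 µM, without inhibitor and with 0.625, 1.25 or 2.5 µM inhibitor. Incubation was 20 min at 37 °C in isotonic 100 mM potassium phosphate, pH 7.4, followed by NaOH stop. 4-Hydroxyquinoline fluorescence (ex 310/em 400 nm) was read, and Lineweaver–Burk plots were drawn.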

[11] = molecular target: T2, Amine oxidase [flavin-containing] A; assay: Competitive inhibition of human recombinant MAOA expressed in insect cells using kynuramine substrate by Lineweaver-Burk plot; how it was run: as §2
[12] = molecular target: T1, Amine oxidase [flavin-containing] B; assay: Competitive inhibition of human recombinant MAOB expressed in insect cells using kynuramine substrate by Lineweaver-Burk plot; how it was run: as §3

Row | IC50 [1] [nM] | IC50 [2] [nM] | Ki [3] [nM] | Ki [4] [nM] | Ratio Ki (Homo sapiens) | SMILES | further results
1 | 134000 |  |  |  |  | O=C1NC(=O)c2ccccc21 [PHTHALIMIDE] | 
2 | 55 | 1080 | 285 | 24 | 12 | O=C1NC(=O)c2cc(Oc3ccc(Br)cc3)ccc21 | 
3 |  |  |  |  |  | O=C1c2ccccc2C(=O)N1c1ccccc1 [N-PHENYL-PHTHALIMIDE] | inhibition at 100 µM [5]: 10.5%; inhibition at 100 µM [6]: 50.3%
4 | 33 | 920 | 200 | 10 | 17 | O=C1NC(=O)c2cc(Oc3ccc4ccccc4c3)ccc21 | 
5 | 50 | 1730 | 460 | 20 | 21 | O=C1NC(=O)c2cc(OCCCc3ccccc3)ccc21 | 
6 | 46 | 8990 | 2370 | 20 | 120 | O=C1NC(=O)c2cc(OC/C=C/c3ccccc3)ccc21 | 
7 | 2490 | 5850 | 1540 | 1070 | 1 | O=C1NC(=O)c2cc(Oc3ccccc3)ccc21 | TDI [7]: Not Active; TDI [8]: Not Active; inhibition (INH) [9]: Active; inhibition (INH) [10]: Active; inhibition (INH) [11]: Active; inhibition (INH) [12]: Active
8 |  |  |  |  |  | O=C1c2ccccc2C(=O)N1Cc1ccccc1 | inhibition (INH) ([5]; 100 µM): Not Active; inhibition at 100 µM [6]: 20.2%
